The values that follow come from BindingDB's records for doi:10.1021/jm0300274 (The University of Georgia, 2003).

The pEC50 is the EC50 on a negative log10 scale, so that one unit is a factor of ten. The low end stands for a high EC50, the high end for a low EC50.

The structures appear in SMILES notation. pEC50: −log10 of the molar value.

The test relates to HIV-1 (antiviral activity in human PBM cells). The test is described as follows: Anti-HIV-1 activity determined in human peripheral blood mononuclear PBM cells, expressed as EC50. The essentials:
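PHA-stimulated (2-3 days) human PBM cells from healthy seronegative donors were infected with HIV-1 LAI for 1 h in bulk, then placed into 10-fold serial compound dilutions. Medium contained IL-2 and DEAE-dextran. After 5 days at 37 °C, supernatant virus was pelleted and RT activity measured. EC50 was taken from the concentration-response curve by the median effect method.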
In turn, `Nc1nc2c(ncn2[C@H]2CC(F)(F)[C@H](CO)O2)c(=O)[nH]1` showed a pEC50 of less than 4.00. The figure for `O=c1ccn([C@@H]2CC(F)(F)[C@H](CO)O2)c(=O)[nH]1` is less than 4.00; for `Nc1ccn([C@@H]2CC(F)(F)[C@H](CO)O2)c(=O)n1` it is 4.94.

In turn, `Cc1cn([C@@H]2CC(F)(F)[C@H](CO)O2)c(=O)[nH]c1=O` had a pEC50 of less than 4.00. `O=c1[nH]cnc2c1ncn2[C@@H]1CC(F)(F)[C@H](CO)O1` had a negative-log EC50 (pEC50) of less than 4.00. The figure for `O=c1ccn([C@H]2CC(F)(F)[C@H](CO)O2)c(=O)[nH]1` is less than 4.00; for `Cc1cn([C@H]2CC(F)(F)[C@H](CO)O2)c(=O)[nH]c1=O` it is less than 4.00. For the molecule `Nc1nc(=O)n([C@@H]2CC(F)(F)[C@H](CO)O2)cc1F`, the negative logarithm of the EC50 (pEC50) was 5.06. `Nc1nc2c(ncn2[C@@H]2CC(F)(F)[C@H](CO)O2)c(=O)[nH]1` had a pEC50 of less than 4.00. With `Nc1ncnc2c1ncn2[C@H]1CC(F)(F)[C@H](CO)O1`, the pEC50 was less than 4.00.

Take `Nc1ccn([C@H]2CC(F)(F)[C@H](CO)O2)c(=O)n1`: the pEC50 is less than 4.00. On to `O=c1[nH]cnc2c1ncn2[C@H]1CC(F)(F)[C@H](CO)O1`, for which the pEC50 is less than 4.00. `Nc1ncnc2c1ncn2[C@@H]1CC(F)(F)[C@H](CO)O1` gave a pEC50 of less than 4.00.

In turn, `Nc1nc(=O)n([C@H]2CC(F)(F)[C@H](CO)O2)cc1F` gave a pEC50 of less than 4.00. In turn, `Cc1cn([C@H]2C=C(F)[C@H](CO)O2)c(=O)[nH]c1=O` gave a pEC50 of less than 4.00. Turning to `Nc1nc2c(ncn2[C@@H]2C=C(F)[C@H](CO)O2)c(=O)[nH]1`, the pEC50 was 4.41. In turn, `O=c1[nH]cnc2c1ncn2[C@H]1C=C(F)[C@@H](CO)O1` gave a pEC50 of less than 4.00.

For the molecule `Nc1ncnc2c1ncn2[C@@H]1C=C(F)[C@H](CO)O1`, the pEC50 is less than 4.00. `Nc1ncnc2c1ncn2[C@H]1C=C(F)[C@H](CO)O1` gave a pEC50 of less than 4.00. In the case of `Cc1cn([C@@H]2C=C(F)[C@H](CO)O2)c(=O)[nH]c1=O`, the pEC50 is less than 4.00. Take `Nc1nc2c(ncn2[C@H]2C=C(F)[C@H](CO)O2)c(=O)[nH]1`: the pEC50 was less than 4.00.
